Experimental data: ChEMBL document CHEMBL1221337, “The unsaturated acyclic nucleoside analogues bearing a sterically constrained (Z)-4'-benzamido-2'-butenyl moiety: Synthesis, X-ray crystal structure study, cytostatic and antiviral activity evaluations” (Bioorg Med Chem, 2010)
Calls of active or inactive are those of the source. The rule behind the calls is not given here.

Tests used:
[1] = tested on: Vesicular stomatitis virus; assay: Antiviral activity against Vesicular stomatitis virus infected in HEL cells assessed as inhibition of virus-induced cytopathicity; assay type: functional, organism-based
[2] = tested on: Vaccinia virus; assay: Antiviral activity against Vaccinia virus infected in HEL cells assessed as inhibition of virus-induced cytopathicity; assay type: functional, organism-based; settings: Orthopoxvirus vaccinia
[3] = tested on: Vesicular stomatitis virus; assay: Antiviral activity against Vesicular stomatitis virus infected in human HeLa cells assessed as inhibition of virus-induced cytopathicity; assay type: functional, organism-based
Procedure, shortened: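 Confluent HeLa cultures were infected with 100 CCID50 of virus. Unadsorbed virus was removed after 1 h, and compound was added at serial concentrations (200, 40, 8…). Viral cytopathic effect was read when untreated virus-infected control wells reached full cytopathicity.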

[4] = tested on: Human alphaherpesvirus 2; assay: Antiviral activity against HSV2 G infected in HEL cells assessed as inhibition of virus-induced cytopathicity; assay type: functional, organism-based; settings: strain G
Procedure, shortened: (§1)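 Confluent cell monolayers in 96-well plates were inoculated with 100 CCID50 of virus. After 1 h adsorption, residual virus was removed. Cultures were then incubated with test compound at varying concentrations (200, 40, 8... µM). Viral cytopathicity was scored once it reached completion in untreated infected controls. Host cells: HEL for HSV-1 KOS and HSV-2 G; Vero for the Vero lines; HeLa for the HeLa lines.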

[5] = tested on: Human respirovirus 3; assay: Antiviral activity against Parainfluenza 3 infected in Vero cells assessed as inhibition of virus-induced cytopathicity; assay type: functional, organism-based; procedure, shortened: as §1
[6] = tested on: SK-BR-3; assay: Cytotoxicity against human SK-BR-3 cells after 72 hrs by MTT assay; assay type: functional, cell-based; settings: SK-BR-3, 72 h
Procedure, shortened: (§2)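 Adherent cells were plated at 3000–6000 cells/well on day 0, according to doubling time. Compound was added as five 10-fold dilutions (1 × 10⁻⁸–1 × 10⁻⁴ M), with DMSO ≤0.1%, and incubated 72 h. Read-out was MTT absorbance converted to percentage growth versus untreated wells on the same plate. IC50 was obtained by linear regression between bracketing concentrations; the highest concentration was reported as ">" if not reached. Quadruplicates, three experiments.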

[7] = tested on: HeLa; assay: Cytotoxicity against human HeLa cells after 72 hrs by MTT assay; assay type: functional, cell-based; procedure, shortened: as §2
[8] = tested on: MCF7; assay: Cytotoxicity against human MCF7 cells after 72 hrs by MTT assay; assay type: functional, cell-based; settings: MCF7, 72 h; procedure, shortened: as §2
[9] = tested on: HEp-2; assay: Cytotoxicity against human Hep2 cells after 72 hrs by MTT assay; assay type: functional, cell-based; settings: HEp-2, 72 h; procedure, shortened: as §2
[10] = tested on: SW-620; assay: Cytotoxicity against human SW620 cells after 72 hrs by MTT assay; assay type: functional, cell-based; settings: SW-620, 72 h; procedure, shortened: as §2
[11] = tested on: MIA PaCa-2; assay: Cytotoxicity against human MIAPaCa2 cells after 72 hrs by MTT assay; assay type: functional, cell-based; settings: MIA PaCa-2, 72 h; procedure, shortened: as §2
[12] = Cytotoxicity against human WI38 cells after 72 hrs by MTT assay; assay type: cell-based; settings: WI-38, 72 h; procedure, shortened: as §2
[13] = tested on: Human alphaherpesvirus 1; assay: Antiviral activity against HSV1 KOS infected in HEL cells assessed as inhibition of virus-induced cytopathicity; assay type: functional, organism-based; procedure, shortened: as §1
[14] = tested on: Mammalian orthoreovirus 1; assay: Antiviral activity against Reovirus 1 infected in Vero cells assessed as inhibition of virus-induced cytopathicity; assay type: functional, organism-based; procedure, shortened: as §1
[15] = tested on: Sindbis virus; assay: Antiviral activity against Sindbis virus infected in Vero cells assessed as inhibition of virus-induced cytopathicity; assay type: functional, organism-based; procedure, shortened: as §1
[16] = tested on: Coxsackievirus B4; assay: Antiviral activity against Coxsackievirus B4 infected in Vero cells assessed as inhibition of virus-induced cytopathicity; assay type: functional, organism-based; procedure, shortened: as §1
[17] = tested on: Punta Toro virus; assay: Antiviral activity against Punta Toro virus infected in Vero cells assessed as inhibition of virus-induced cytopathicity; assay type: functional, organism-based; procedure, shortened: as §1
[18] = tested on: Coxsackievirus B4; assay: Antiviral activity against Coxsackievirus B4 infected in human HeLa cells assessed as inhibition of virus-induced cytopathicity; assay type: functional, organism-based; procedure, shortened: as §1
[19] = tested on: Respiratory syncytial virus; assay: Antiviral activity against Respiratory syncytial virus infected in human HeLa cells assessed as inhibition of virus-induced cytopathicity; assay type: functional, organism-based; procedure, shortened: as §1
[20] = tested on: Influenza A virus; assay: Antiviral activity against influenza A virus H1N1; H3N2 infected in MDCK cells assessed as inhibition of virus-induced cytopathicity; assay type: functional, organism-based
Procedure, shortened: (§3)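 MDCK cells, nearly confluent in microtiter plates, were infected with 100 CCID50 per well. After 1 h adsorption, the inoculum was washed off. Cells were incubated with graded compound concentrations (200, 40, 8…). Cytopathicity was recorded at completion in untreated infected controls.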

[21] = tested on: Influenza B virus; assay: Antiviral activity against influenza B virus infected in MDCK cells assessed as inhibition of virus-induced cytopathicity; assay type: functional, organism-based; procedure, shortened: as §3
[22] = tested on: HEL; assay: Cytotoxicity against HEL cells assessed as cell viability after 3 days by coulter counting; assay type: cell-based; settings: human, 72 h
Procedure, shortened: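 HEL cells were seeded at 5 × 10³ cells/well and allowed to proliferate 24 h. Medium with test compound at different concentrations was then added, and cells were incubated 3 days at 37 °C. Cell number was counted by Coulter counter. CC50 (50% reduction in cell number versus untreated controls) was read from plots of cell number (% of control) against concentration.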

[23] = tested on: Vero; assay: Cytotoxicity against african green monkey Vero cells assessed as cell viability after 3 days by coulter counting; assay type: cell-based; settings: chlorocebus sabaeus, 72 h
[24] = tested on: HeLa; assay: Cytotoxicity against human HeLa cells assessed as cell viability after 3 days by coulter counting; assay type: cell-based; settings: 72 h
[25] = tested on: MDCK; assay: Cytotoxicity against MDCK cells assessed as cell viability after 3 days by coulter counting; assay type: cell-based, Canis lupus familiaris; settings: dog, 72 h

SMILES: O=C(NC/C=C\Cn1ccc(=O)[nH]c1=O)c1ccc(F)cc1
- inhibition [1]: inactive
- inhibition [2]: inactive
- inhibition [3]: inactive
- inhibition [4]: inactive
- inhibition [5]: inactive
- IC50 [6]: > 100 µM
- IC50 [7]: > 100 µM
- IC50 [8]: 2.7 µM
- IC50 [9]: > 100 µM
- IC50 [10]: > 100 µM
- IC50 [11]: > 100 µM
- IC50 [12]: > 100 µM
- inhibition [13]: inactive
- inhibition [14]: inactive
- inhibition [15]: inactive
- inhibition [16]: inactive
- inhibition [17]: inactive
- inhibition [18]: inactive
- inhibition [19]: inactive
- inhibition [20]: inactive
- inhibition [21]: inactive
- Activity [22]: Non-toxic
- Activity [23]: Non-toxic
- Activity [24]: Non-toxic
- Activity [25]: Non-toxic

SMILES: Nc1nc(=O)n(C/C=C\CNC(=O)c2ccc(F)cc2)cc1F
- inhibition [1]: inactive
- inhibition [2]: inactive
- inhibition [3]: inactive
- inhibition [4]: inactive
- inhibition [5]: inactive
- IC50 [6]: > 100 µM
- IC50 [7]: > 100 µM
- IC50 [8]: > 100 µM
- IC50 [9]: 32.1 µM
- IC50 [10]: > 100 µM
- IC50 [11]: > 100 µM
- IC50 [12]: > 100 µM
- inhibition [13]: inactive
- inhibition [14]: inactive
- inhibition [15]: inactive
- inhibition [16]: inactive
- inhibition [17]: inactive
- inhibition [18]: inactive
- inhibition [19]: inactive
- inhibition [20]: inactive
- inhibition [21]: inactive
- Activity [22]: Non-toxic
- Activity [23]: Non-toxic
- Activity [24]: Non-toxic
- Activity [25]: Non-toxic

SMILES: O=C(NC/C=C\Cn1ccc(=O)[nH]c1=O)c1ccccc1
- inhibition [1]: inactive
- inhibition [2]: inactive
- inhibition [3]: inactive
- inhibition [4]: inactive
- inhibition [5]: inactive
- IC50 [6]: > 100 µM
- IC50 [7]: 4.9 µM
- IC50 [8]: > 100 µM
- IC50 [9]: > 100 µM
- IC50 [10]: > 100 µM
- IC50 [11]: > 100 µM
- IC50 [12]: 6.6 µM
- inhibition [13]: inactive
- inhibition [14]: inactive
- inhibition [15]: inactive
- inhibition [16]: inactive
- inhibition [17]: inactive
- inhibition [18]: inactive
- inhibition [19]: inactive
- inhibition [20]: inactive
- inhibition [21]: inactive
- Activity [22]: Non-toxic
- Activity [23]: Non-toxic
- Activity [24]: Non-toxic
- Activity [25]: Non-toxic

SMILES: O=C(NC/C=C\Cn1cc(C(F)(F)F)c(=O)[nH]c1=O)c1ccccc1
- inhibition [1]: inactive
- inhibition [2]: inactive
- inhibition [3]: inactive
- inhibition [4]: inactive
- inhibition [5]: inactive
- IC50 [6]: > 100 µM
- IC50 [7]: > 100 µM
- IC50 [8]: > 100 µM
- IC50 [9]: > 100 µM
- IC50 [10]: > 100 µM
- IC50 [11]: > 100 µM
- IC50 [12]: > 100 µM
- inhibition [13]: inactive
- inhibition [14]: inactive
- inhibition [15]: inactive
- inhibition [16]: inactive
- inhibition [17]: inactive
- inhibition [18]: inactive
- inhibition [19]: inactive
- inhibition [20]: inactive
- inhibition [21]: inactive
- Activity [22]: Non-toxic
- Activity [23]: Non-toxic
- Activity [24]: Non-toxic
- Activity [25]: Non-toxic
